Screening results as filed in PubChem.
Only some compounds are listed: those with a hit (about 3% of all), similar ones and a draw of the others.
TAAR1 antagonist – human TAAR1 antagonists, primary screen, Fluo-8 calcium fluorescence, CHO RD-HGA16 cells | antagonist | inhibition, % at 3 µM | Trace amine-associated receptor 1 (Homo sapiens), Q96RJ0 | hit rate 1.5% among 360,000;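 active = inhibition above a per-plate cutoff, the mean inhibition of test compounds on that plate plus 3 SD, cut at about 49% in these data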;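 also: 0% = DMSO plus EC80 beta-PEA response and 100% = DMSO alone without agonist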
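Assay system: CHO-derived RD-HGA16 cells stably expressing human TAAR1 plus Gα16. Timing: 140 s kinetic read after compound, 140 s after agonist. Technique: kinetic Fluo-8 calcium fluorescence measurement. Measure: % inhibition of agonist calcium response.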
M4 antag – human M4 muscarinic receptor antagonists, primary screen, CHO cells, Fluo-8 calcium fluorescence | CHO-hM4 cells, ACh EC80 | inhibition, % at 3 µM | hit rate 0.73% among 360,000;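 active = inhibition above its plate's cutoff, the mean inhibition of sample wells plus 3 SD, cut at about 27% in these data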;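 also: 0% = acetylcholine EC80 with DMSO and 100% = DMSO without agonist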
Target sequence (P08173 whole entry, looked up): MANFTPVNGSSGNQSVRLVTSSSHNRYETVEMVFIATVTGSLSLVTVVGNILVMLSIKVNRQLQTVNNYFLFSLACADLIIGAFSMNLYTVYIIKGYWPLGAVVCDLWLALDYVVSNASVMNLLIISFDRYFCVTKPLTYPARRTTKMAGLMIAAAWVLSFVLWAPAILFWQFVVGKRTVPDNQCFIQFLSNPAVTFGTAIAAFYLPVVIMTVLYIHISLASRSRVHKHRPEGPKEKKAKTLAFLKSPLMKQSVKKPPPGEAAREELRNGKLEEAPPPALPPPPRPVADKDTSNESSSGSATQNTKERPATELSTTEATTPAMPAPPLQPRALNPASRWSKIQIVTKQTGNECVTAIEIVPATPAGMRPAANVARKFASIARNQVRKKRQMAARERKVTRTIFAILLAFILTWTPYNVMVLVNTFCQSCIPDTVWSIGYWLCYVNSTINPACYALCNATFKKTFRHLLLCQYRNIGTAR
CHRM4 agonist – human M4 muscarinic receptor agonists, primary screen, CHO-K1 cells, Fluo-8 calcium fluorescence; Muscarinic acetylcholine receptor M4 (Homo sapiens), P08173; CHO-K1 hM4/Gqi5; vehicle 0%, full acetylcholine response 100%; activation, % at 3 µM; hit rate 0.14% among 360,000; AID 624127, 2012;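 active = activation above the run mean over all test wells plus 3 SD, cut at about 32% in these data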;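 also: peak over basal fluorescence ratio per well then scaled between controls; 0% = DMSO wells and 100% = acetylcholine at EC100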
M4 PAM – human M4 muscarinic receptor positive allosteric modulators, primary screen, CHO-K1 cells, Fluo-8 calcium fluorescence; CHO-K1 hM4/Gqi5, ACh EC20; 0% = ACh EC20, 100% = maximal ACh; activation, % at 3 µM; hit rate 0.4% among 360,000; AID 624126, 2012;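 active = activation above its plate's cutoff, the mean activation of sample wells plus 3 SD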
TAAR1 agonist – human TAAR1 agonists, primary screen, Fluo-8 calcium fluorescence, CHO RD-HGA16 cells | Trace amine-associated receptor 1 (Homo sapiens), Q96RJ0 | vehicle wells 0%, saturating PEA agonist 100% | activation, % at 3 µM | hit rate 0.99% among 360,000;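 active = activation above the mean activation of all test compounds in the run plus 3 SD, cut at about 38% in these data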
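Test system: RD-HGA16 (CHO) cells co-expressing Gα16 and hTAAR1 / Benchmarks: DMSO vehicle as 0%, PEA at EC100 as 100% / Repeats: no replicates (n 1) / Measure: % activation from peak over basal fluorescence ratio, DMSO-to-PEA scaled / Timing: 17-24 h plating, Fluo-8 75 min 37 °C, 30 min RT / Technique: kinetic Fluo-8 calcium fluorescence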
TAAR1 ag conf – human TAAR1 agonists, retest of hits, confirmation, Fluo-8 calcium fluorescence, CHO RD-HGA16 cells; shares compounds with TAAR1 agonist; scaled: DMSO 0%, maximal phenethylamine 100%; activation, % at 3 µM; hit rate 82% among 2,400; AID 651783, 2012;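 active = activation above a cutoff set at the run's mean compound activation plus 3 SD, cut at about 39% in these data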
Ga16 nonsel ag – nonselective calcium mobilization agonists, CHO-Ga16 cells, counter-screen for hTAAR1 agonist project, cell-based, fluorescence, CHO-Ga16 parental line; shares compounds with TAAR1 agonist; activation, % at 3 µM; Fluo-8 calcium fluorescence; normalized to maximal ATP response, DMSO zero; hit rate 50% among 2,400; AID 651787, 2012;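 active = activation above the run cutoff, the mean activation over all tested wells plus 3 SD, cut at about 12% in these data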;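 also: 0% = DMSO wells and 100% = maximal ATP response on the peak over basal ratio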
TAAR1 desens – TAAR1 desensitization by agonist hits, confirmation, counter-screen for TAAR1 agonist project, cell-based, fluorescence, tachyphylaxis | CHO RD-HGA16 hTAAR1, Fluo-8 calcium, beta-PEA response inhibition | hit rate 46% among 2,400 | shares compounds with TAAR1 agonist | inhibition, % at 3 µM;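 active = inhibition above the run cutoff, the mean inhibition of all test compounds plus 3 SD, cut at about 49% in these data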;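 also: beta-PEA stimulus applied at its EC80; loss of beta-PEA calcium signal after compound pretreatment read as receptor desensitization; 0% = DMSO with beta-PEA at EC80 and 100% = DMSO alone without agonist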
Ga16 antag count – inhibition of ATP-evoked calcium response in CHO-Ga16 cells, counter-screen for TAAR1 agonist project, cell-based, fluorescence; inhibition, % at 3 µM; CHO-Ga16 ATP-induced calcium, Fluo-8 fluorescence; shares compounds with TAAR1 agonist; hit rate 39% among 2,400; AID 651952, 2012;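 active = inhibition above the plate's mean compound inhibition plus 3 SD, computed per plate, cut at about 22% in these data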;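 also: 0% = EC80 ATP with DMSO and 100% = DMSO wells without ATP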
Starred values were filed as active, the others as inactive; x = not tested or not shown.

SMILES	TAAR1 antagonist	M4 antag	CHRM4 agonist	M4 PAM	TAAR1 agonist	TAAR1 ag conf	Ga16 nonsel ag	TAAR1 desens	Ga16 antag count
O=C1C(SCCO)=C(SCCO)C(=O)c2ccccc21	84.4*	61.1*	12.9	-12.2	67.0*	70.8*	49.0*	82.9*	74.0*
O=S1(=O)N[C@@H](Cc2ccccc2)COc2cc(N3CCCCC3)ccc21	1.4	x	x	x	-1.3	x	x	x	x
Cc1ccccc1-c1nc(CSc2nc3c(c(=O)[nH]2)CCC3)c(C)o1	-66.0	-6.9	-1.9	8.0	-1.4	x	x	x	x
CCOC(=O)C1CC2=C(CC(C)(C)CC2=O)N(CCOC)C1=O (stereo unspecified)	4.0	7.4	-0.2	-3.5	6.4	x	x	x	x
Cc1cc2cc(CNC(=O)c3ccc(S(=O)(=O)N(C)C)cc3)ccc2n1C	-0.1	-2.8	2.3	-6.5	1.6	x	x	x	x
COC(=O)N1C[C@H](OCc2cn(-c3cc(Cl)cc(Cl)c3)nn2)[C@H](OCc2cn(-c3cc(Cl)cc(Cl)c3)nn2)C[C@@H]1c1ccccc1Br	0.0	x	x	x	-0.3	x	x	x	x
O=C1NC[C@@H](CCCCN2C[C@H](Cc3ccc(O)cc3)N(CC3CCCCC3)C(=O)C2=O)N(CCc2ccccc2)C1=O	-18.6	-9.1	0.8	5.5	3.1	x	x	x	x
CCCc1nnc(NC(=O)Cn2c(=O)oc3cc(Br)ccc32)s1	63.2*	-5.7	21.8	-3.0	121.0*	105.6*	72.7*	74.9*	44.7*
COc1ccc(C(CCN2CCCC(C)C2)c2c(OC)cc(OC)c3c(-c4ccccc4)cc(=O)oc23)cc1 (stereo unspecified)	44.7	10.7	31.4	-6.3	55.6*	47.0*	37.1*	47.4	42.2*
COc1cc2nc(Nc3ccc(F)cc3)nc(N)c2cc1OC	33.0	-16.7	19.8	-7.3	58.6*	54.0*	4.1	40.5	14.5
O=C(/C=C/c1ccc(Cl)cc1)Nc1ccc(N2CCOCC2)cc1	-8.1	-18.2	2.0	13.7	0.2	x	x	x	x
COc1cccc(-c2cc(C(=O)Nc3ccncc3)c3ccccc3n2)c1	39.4	1.5	8.7	-5.9	4.9	x	x	x	x
C=C(C)CN(CC)C(=O)COc1ccc(S(=O)(=O)Nc2ccc(OC)cc2)cc1	14.2	6.7	14.9	-9.4	63.0*	59.1*	30.0*	23.3	22.2*
COc1ccc(C2SCCN2C(=S)Nc2cccc(Cl)c2)cc1 (stereo unspecified)	80.2*	8.2	8.7	-9.9	81.7*	70.5*	39.6*	67.7*	50.5*
COc1ccccc1NC(=O)COc1cc(C)nc(C(C)C)n1	0.8	-21.1	-0.1	14.4	7.5	x	x	x	x
CC(=O)c1c(C)[nH]c(C(=O)CN2C(=O)NC(C)(c3ccc(C)cc3)C2=O)c1C (stereo unspecified)	42.3	-0.7	35.5*	6.9	85.1*	113.2*	55.8*	60.0*	36.2*
Cc1ccc(NC(=O)c2ccc(NCCCN3CCOCC3)c([N+](=O)[O-])c2)cc1Cl	6.0	6.7	2.6	-2.0	1.1	x	x	x	x
Cc1ccc(NC(=O)N2CCCC(c3ccccc3)C2)cc1 (stereo unspecified)	20.8	6.4	0.0	-2.4	49.5*	58.2*	-1.4	32.8	3.2
Nc1nonc1-n1nnc(C(=O)N/N=C/c2cccc(Cl)c2)c1-c1ccc2c(c1)OCO2	28.6	6.0	0.7	3.0	14.6	x	x	x	x
O=C(Nc1ccc(F)cc1)c1cccc(N2C(=O)C3C4C=CC(C5CC45)C3C2=O)c1 (stereo unspecified)	39.6	9.3	21.1	-12.5	8.7	x	x	x	x
Cc1cc(C2=NNC(=NCCc3ccccc3)SC2)c(C)n1-c1c(C)n(C)n(-c2ccccc2)c1=O	21.3	0.5	0.1	-1.4	70.4*	92.6*	2.2	61.9*	2.4
CC(=O)Nc1cc(-c2ccc(F)cc2)cn2c(-c3ccc(F)c(Cl)c3)cnc12	24.6	-0.9	-0.6	-7.5	0.1	x	x	x	x
Nc1[nH]c(C(=O)c2ccccc2)c(-c2cccnc2)c1C(=O)c1ccccc1	-1.7	x	x	x	5.0	x	x	x	x
O=C(NCc1ccccc1)C(C1CC1)n1c(Cc2cc(F)cc(F)c2)nc2ccccc21 (stereo unspecified)	-8.4	-7.0	13.6	-1.1	0.6	x	x	x	x
CN(C(=O)CSc1nnnn1-c1ccc(O)cc1)C1CCCCC1	-8.2	-10.5	1.0	5.9	2.7	x	x	x	x
SMILES	TAAR1 antagonist	M4 antag	CHRM4 agonist	M4 PAM	TAAR1 agonist	TAAR1 ag conf	Ga16 nonsel ag	TAAR1 desens	Ga16 antag count
CCOC(=O)c1ccc(NC(=O)COc2ccccc2CNCCc2ccccc2)cc1	35.7	1.4	13.9	-8.8	81.0*	111.3*	22.8*	85.3*	27.3*
Cc1ccc(S(=O)(=O)NC(=O)C2(C)CCN2C(=O)Cc2cccs2)nc1 (stereo unspecified)	1.6	3.4	0.9	4.7	-0.1	x	x	x	x
O=C(Cn1sc2ccccc2c1=O)Nc1ccc(Cl)cc1	45.8	14.2	11.8	-4.8	54.7*	54.6*	29.6*	23.1	28.9*
COc1ccc(NC(=O)COc2ccc(Br)cc2)c(OC)c1	66.8*	-11.6	1.9	6.7	67.9*	42.9*	12.7*	28.7	-2.6
COc1ccc(-c2nc3cnccn3c2NCc2ccccc2)cc1SC1CCCCC1	x	4.1	7.5	-3.5	x	x	x	x	x
CCCCOc1cc(NCc2ccccc2)c2ncn(C(C)C)c2c1	49.7*	-23.3	11.2	28.8*	65.6*	28.8	24.1*	24.6	23.8*
COc1ccc(CN2C(=O)C(C)Nc3ncnc(N4CCc5ccccc5C4)c32)cc1 (stereo unspecified)	15.9	-24.4	1.6	-0.3	53.0*	43.8*	0.8	-3.0	15.9
O=C(COC(=O)c1ccc(Cl)cc1)NC1CCCCCC1	8.8	-0.6	-0.4	4.2	42.3*	-3.2	1.6	-7.3	-1.0
CCOc1ccc(NS(=O)(=O)c2ccc(NC(=S)NC(=O)CC(C)C)cc2)cc1	61.0*	9.2	12.9	4.6	71.9*	70.4*	30.7*	67.9*	38.5*
